Assay results published in PubChem BioAssay AID504383 (The Scripps Research Institute Molecular Screening Center, 2011).
Screen size: about 2,500 compounds; about 1,200 (48%) were called active.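 How the source made its calls: active means mean activation above the low control average plus 3 SD, as set in the primary screen (cut at about 12% in these data); inactive means the rest.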 So high a share suggests a set chosen from earlier hits. The list shows a part of the results.

Biological target: Troponin I, cardiac muscle (Homo sapiens) + Troponin T, cardiac muscle (Homo sapiens) + Troponin C, slow skeletal and cardiac muscles (Homo sapiens) (UniProt P19429+P45379+P63316)
Test: calcium sensitizers of cardiac thin filaments – biochemical, IANBD-TnC fluorescence, triplicate, confirmation (AID 504383);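 further: 0% = DMSO at 0.472 mM calcium and 100% = DMSO at 2.9 mM calcium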
Details: IANBD-labeled cardiac RTF, Ca2+ sensitivity fluorescence; at 7.2 µM; hits give high values; scaled from EC20 to saturating calcium; tested at EC20 calcium, 0.472 mM
Procedure, shortened: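 material = labelled regulated thin filaments | probe or stimulus = Ca2+ 0.472 mM, EC20 level | dosing = single nominal compound dose of 7.2 µM | schedule = 15 min at 25 °C | signal = fluorescence intensity of labelled filaments | evaluation = fluorescence gain scaled between EC20 and EC100 calcium controls | benchmarks = low control EC20 calcium, high control EC100 calcium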

Structure (SMILES)	activation
Cc1cccc(NC2=Nc3ccccc3N3C2=Nc2c(c(C)nn2-c2ccccc2)C3c2ccc(O)c(O)c2)c1 (stereo not drawn)	362% (active)
Cc1ccc(S(=O)(=O)NCCCCCC(=O)Nc2ccccc2C)cc1	34.1% (active)
C=CCN1C(=O)c2ccccc2NC1c1cc(Br)cs1 (stereo not drawn)	53.6% (active)
CN(C)c1ccc2nc3c(=O)[nH]c(=O)nc-3n(CC(O)C(O)C(O)CO)c2c1 (stereo not drawn)	10.2% (inactive)
O=C(NCCc1ccccc1)c1ccc(Cl)nc1	16.1% (active)
O=C(Nc1ccccc1OC(=O)c1ccccc1)c1ccccc1	235% (active)
Cc1cc(/C=C2\SC(=S)N(Cc3ccco3)C2=O)c(C)n1-c1ccccc1	17.4% (active)
CCN(CC)c1ccc(/C=C(/C#N)c2nc3ccccc3[nH]2)c(OC(C)C)c1	127% (active)
Cc1ccc(-n2nc(C)c(=O)c(-c3ccccc3)c2NC(=O)c2cccs2)cc1	11.8% (active)
N#CC1CC(c2ccc([N+](=O)[O-])cc2)=NN1c1ccc([N+](=O)[O-])cc1 (stereo not drawn)	6.69% (inactive)
COCc1cc(=O)[nH]c2cc(NC(=O)C(C)(C)CCl)c(C)cc12	4.59% (inactive)
CN1C(=CC=C2C=C(I)C(=O)C(I)=C2)C(C)(C)c2ccccc21	4.78% (inactive)
N#C/C(=C\c1ccc(N2CCCCC2)o1)C(N)=O	11.6% (active)
O=C(NC1CC1)c1cccc2c1C(=O)c1ccc(N3CCC(Cc4ccccc4)CC3)cc1S2(=O)=O	0.64% (inactive)
CCOc1ccc2cc(/C=C/C(=O)c3ccco3)c(Cl)nc2c1	4.88% (inactive)
COCc1cc(C)n(CC(=O)Nc2ccccc2C(=O)OC)c(=O)c1C#N	23.2% (active)
CCCN1CCc2c(sc(NC(=S)NC(=O)c3ccccc3)c2C#N)C1	270% (active)
COc1c(O)cccc1-c1nnn(CCC(=O)OCC(=O)c2ccccc2)n1	53.4% (active)
CC(=O)Nc1ccc(N2C(=O)c3cccc4c(O)ccc(c34)C2=O)cc1	2.36% (inactive)
CC(=O)Nc1ccc(NC(=O)C(C)OC(=O)/C(C#N)=C/c2ccc(N(C)C)cc2)cc1 (stereo not drawn)	17% (active)
CCOc1ccc(CCNC(=O)c2ccc(CNS(=O)(=O)c3ccccc3)cc2)cc1OCC	4.87% (inactive)
CCCCOC(=O)Cn1c2ccc(OC)cc2c2nc3ccccc3nc21	12.9% (active)
O=C1NC2=C(C(=O)CCC2)C(c2ccccc2Cl)N1 (stereo not drawn)	10.3% (inactive)
O=C1CCC[C@@H]2Cc3nc4ccc(O)cc4cc3[C@@H]3CCN1[C@H]23	3.13% (inactive)

Structure (SMILES)	activation
CN(C)c1ccc(/C=C/C(=O)c2ccc(O)cc2)cc1	1.84% (inactive)
CC(C)NC(=O)C1CCCN(c2nnc(-n3cccc3)s2)C1 (stereo not drawn)	1270% (active)
COc1ccc2c3c(cccc13)C(=O)CC2	18.7% (active)
CCN(CC)C(=S)SCC(=O)c1c(C)[nH]c2ccccc12	27% (active)
CCN(CC)c1nc2ccccc2nc1C(C#N)C(=O)NCCc1ccccc1 (stereo not drawn)	532% (active)
CCSC1=N/C(=C\C=C2/Oc3ccccc3N2CC)C(=O)S1	31.9% (active)
Cc1ccc(C)c(NC(=O)CCN2CCOCC2)c1	0.21% (inactive)
C/C(O)=c1/ccc2cccc3nc(C)nc1c23	62.2% (active)
O=C(Cn1cc(/C=N/NC(=O)c2cccc3ccccc23)c2ccccc21)Nc1ccc(F)cc1	56.1% (active)
Cc1ccc(CNC(=O)c2cccc3c2C(=O)c2ccc(N4CCCCC4)cc2S3(=O)=O)cc1	6.7% (inactive)
COc1ccccc1C(=O)NN(C)C1=NS(=O)(=O)c2ccccc21	7.92% (inactive)
COc1cc(N2CCCC2)c(OC)cc1/C=C(/C#N)c1cccc(Br)c1	8.22% (inactive)
COc1ccc(OC)c(/C=C/c2nc3ccccc3[nH]c2=O)c1	6.55% (inactive)
O=C(NCCc1ccc(F)cc1)c1cccc2c1C(=O)c1ccc(N3CCC(Cc4ccccc4)CC3)cc1S2(=O)=O	107% (active)
CCN(CC)C(=O)c1ccc(/C=C/c2c[nH]c3ccccc23)[n+](C)c1	11.1% (inactive)
Cc1ccc2c(c1)N(CC(=O)N1CCCc3ccccc31)C(=O)C(C)O2 (stereo not drawn)	21.6% (active)
O=C/C(=C\Nc1ccc(S(=O)(=O)CCO)cc1)c1nc2cc(Cl)ccc2o1	65% (active)
N#C/C(=C\c1ccc(N2CCCCC2)o1)C(=O)Nc1cccc(Br)c1	5.9% (inactive)
O=c1ccc2c(-c3ccccc3)c3ccc(O)cc3oc-2c1	88.1% (active)
CN1C(=O)NC(c2ccccc2[N+](=O)[O-])C2=C1CCCC2=O (stereo not drawn)	14.6% (active)
CN1CCN(c2nc3c(c(=O)n(C)c(=O)n3C)n2Cc2ccccc2F)CC1	5.62% (inactive)
CCC1C/C(=C\c2cc(OC)c(OC)cc2OC)C(=O)/C(=C/c2cc(OC)c(OC)cc2OC)C1 (stereo not drawn)	21.3% (active)
CC(=O)Nc1ccccc1	6.06% (inactive)
O=C(O)c1ccccc1C1=Nc2ccc(O)cc2Oc2cc(O)ccc21	5.85% (inactive)

Structure (SMILES)	activation
Cc1nc(-c2ccc(C#N)cc2)cs1	8.7% (inactive)
O=C(N/N=C\c1c(O)ccc2ccccc12)c1cncc(Br)c1	20% (active)
COc1cccc(C2C(C#N)=C(N)Oc3cc(C)oc(=O)c32)c1OC (stereo not drawn)	23% (active)
O=C1OCC/C1=C\c1ccccc1O	3.58% (inactive)
O=c1[nH]c2c(s1)C=Nc1ccccc1N2	2.27% (inactive)
Cn1c(=O)c2cc(NCc3ccccc3)nnc2n(C)c1=O	13.9% (active)
Cc1ccc(SCC(=O)OCC(=O)NCc2cccs2)cc1	12.8% (active)
Nc1cccc(N2C(=O)c3cccc4c(N)ccc(c34)C2=O)c1	8.12% (inactive)
CN(C)c1ccc(N=Cc2nc(-c3ccccc3)oc2O)cc1	37.2% (active)
Cc1cc(C)c(S(=O)(=O)Nc2ccc3[nH]c(=O)[nH]c3c2)c(C)c1	21.2% (active)
CCOc1ccc(CCNC(=O)C2CCCN(S(=O)(=O)N3CCOCC3)C2)cc1OCC (stereo not drawn)	15.7% (active)
COc1cc(/C=N\NC(=O)CC(=O)NCCc2ccccc2)ccc1O	7.55% (inactive)
CC[n+]1c(/C=C2\Sc3ccccc3N2C)ccc2cccc(C)c21	6.15% (inactive)
O=C(CSc1n[nH]c(-c2cccs2)n1)N1CCOCC1	3.55% (inactive)
COc1ccc(-n2c(O)c(/C=N/NS(=O)(=O)c3cccc([N+](=O)[O-])c3)c3ccccc3c2=O)cc1OC	9.84% (inactive)
O=C(NCc1ccccc1Cl)c1ccc2nc[nH]c2c1	6.6% (inactive)
CC1(C)CC(=O)C2=C(C1)OC(N)=C(C#N)[C@@H]2c1ccccc1[N+](=O)[O-]	22% (active)
Cn1c(/C(C#N)=C(\O)CN2CCN(Cc3ccccc3)CC2)nc2ccccc21	7.65% (inactive)
Cc1ccc(S(=O)(=O)c2cccc(S(=O)(=O)N3CCOCC3)c2)cc1S(=O)(=O)N1CCOCC1	20.6% (active)
Cc1cc(NC(=O)/C(C#N)=C/c2ccc(-c3ccc(SC(F)F)cc3)o2)n(-c2ccccc2)n1	659% (active)
CCOC(=O)Cc1csc(N(C)C)n1	10.1% (inactive)
O=C(COc1ccc(Cl)cc1)NCc1ccccc1	10.9% (inactive)
Oc1[nH]c2ccccc2c1N=Nc1ccc(F)cc1	109% (active)
CN(C)c1ccc(C2C=C(c3ccc(Cl)cc3OC(F)F)Nc3ncnn32)cc1 (stereo not drawn)	80% (active)

Structure (SMILES)	activation
CCCCOc1[nH]c2nc(-c3ccco3)n(Cc3ccco3)c(=N)c2c1C#N	7.26% (inactive)
OCC[n+]1ccc(/C=C/c2c[nH]c3ccccc23)cc1	6.81% (inactive)
CCN(CC)S(=O)(=O)c1ccc2[nH]cc(C(=O)NCCN3CCCCCC3)c(=O)c2c1	34.4% (active)
Cc1ccc(C2C(C#N)=C(N)SC(N)=C2C#N)cc1	9.26% (inactive)
CCCCCOc1ccc(CN2CCOCC2)cc1Cl	74.8% (active)
O=C(Nc1nc2c(s1)CN(Cc1ccccc1)CC2)c1cccc(S(=O)(=O)N2CCc3ccccc32)c1	5.41% (inactive)
CCCCNc1ccc2c3c(cccc13)C(=O)N(CCCC)C2=O	5.54% (inactive)
C=CCNC(=S)N(CC=C)C1CCS(=O)(=O)C1 (stereo not drawn)	6.54% (inactive)
Cc1cccc(C)c1OCC(C)N (stereo not drawn)	15.2% (active)
O=C(CSc1nnc(COc2ccccc2)o1)N1CCN(c2ccccc2)CC1	55.2% (active)
CCOC(=O)c1ccc[n+](CC(=O)Nc2cc(C(F)(F)F)ccc2Cl)c1	13% (active)
Oc1[nH]c(=S)sc1/C=C1\C(c2ccccc2)=Nc2ccccc21	10% (inactive)
Nc1c(C(=O)c2cccs2)sc2nsc(SCCN3CCCCC3)c12	-1.4% (inactive)
CCOc1ccc(C(=O)NCC(=O)Nc2ncccc2C)cc1OCC	16.6% (active)
COc1cc([N+](=O)[O-])ccc1N/C=C/C(=O)c1cccs1	5.01% (inactive)
Nc1c(C(=O)Nc2ccccc2F)sc2nc(Cc3ccccc3)cc(C(F)(F)F)c12	7.05% (inactive)
Cc1ccc(N=Nc2c(O)n(CN3CCOCC3)c3ccccc23)cc1	35.8% (active)
O=S1(=O)CCOC[C@H](CC2CCCCC2)N1Cc1ccccc1	3.3% (inactive)
Cc1cc(C)nc(NS(=O)(=O)c2ccc(NC(=O)CSc3nc4ccccc4[nH]3)cc2)n1	8.08% (inactive)
CCN(CC)c1ccc2cc(S(=O)(=O)c3ccc(Cl)cc3)c(=O)oc2c1	372% (active)
COC(=O)CCC(=O)OC1(C)C(=O)C2=CN(Cc3ccc(OC)cc3)C(c3ccc(OC)cc3)=CC2=C(Br)C1=O (stereo not drawn)	6% (inactive)
